Experimental data: paper PMC4767718 (Drugs in R&D, 2015)
Like-named read-outs stand apart in the source and are kept apart here.

Assays:
[1] = type: in vivo, human; settings: single 50 mg ECT; for half-life: human, plasma, oral, 50 mg, Mean t½ (SD)
In short: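 Randomized two-way crossover on day 1 of cycles 1 and 2. Fasted arm: ~10 h overnight fast. Fed arm: high-fat meal (54 g fat, 1036 calories) ~30 min predose, ≥75 % eaten. Tablet taken with 240 mL water, then no food for 4 h. Non-compartmental parameters. Ratio 90 % CIs from ANOVA on log data (patient random effect).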

[2] = Safety: drug-related adverse events graded by NCI-CTCAE version 3.0; type: in vivo, human
In short: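 Adverse events monitored throughout and graded by NCI-CTCAE v3.0, alongside regular hematology, clinical chemistry, vital signs and ECOG status. Single oral dose on day 1 of cycles 1–2. Then 40 mg twice daily on days 3–9 (50 mg allowed in cycle 2), followed by 14-day rest. Afterwards, 40 or 50 mg twice daily on days 1–7 of 21-day cycles.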

[3] = test system: advanced solid tumors; assay: Tumor response by RECIST version 1.1; type: in vivo, human
In short: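 RECIST 1.1 response assessed at baseline, end of cycles 2, 4 and 6, then every 3 cycles (9 weeks) until progression. Oral dosing 40 mg twice daily on days 3–9 of cycles 1–2 (escalation to 50 mg allowed in cycle 2). Afterwards, 40 or 50 mg twice daily on days 1–7 of 21-day cycles.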

[4] = acidic pH / acidic solution; cited from earlier work
[5] = dose range of 5–200 mg/day; earlier trials, no reference given; cited from earlier work
[6] = cited from earlier work
[7] = 24 patients, during the first two cycles
[8] = N = 24, all alisertib treatments

COc1cc(Nc2ncc3c(n2)-c2ccc(Cl)cc2C(c2c(F)cccc2OC)=NC3)ccc1C(=O)O [Alisertib]
half-life ([1]; fasted state, n = 11): 16.7 h
half-life ([1]; fed state, n = 14): 14.9 h
AUCtlast geometric mean ratio, fed versus fasted (90 % CI) [1]: 1.04 (0.80–1.34)
Cmax geometric mean ratio, fed versus fasted (90 % CI) [1]: 0.84 (0.66–1.06)
Decrease in geometric mean Cmax after high-fat meal compared with fasted [1]: 16%
AUCinf geometric mean ratio, fed versus fasted (90 % CI) ([1]; n = 11): 0.94 (0.68–1.32)
AUCinf geometric mean ratio, fed versus fasted (90 % CI) ([1]; n = 11, listed as alisertib): 0.94
Geometric mean Cmax under fed conditions as % of that under fasted conditions ([1]; 90 % CI 66–106): 84%
Geometric mean AUCinf under fed conditions as % of that under fasted conditions ([1]; 90 % CI 68–132 %): 94%
Discontinuation of treatment due to AEs ([2]; 24 patients): No patient discontinued treatment due to AEs
Patients reporting at least one drug-related AE ([2]; 24 patients): 96%
Patients with AEs considered serious and related to alisertib ([2]; 24 patients): 13%
Patients with drug-related grade 3/4 leukopenia ([2]; 24 patients): 38%
Patients with drug-related grade 3/4 neutropenia ([2]; 24 patients): 50%
Patients with drug-related grade 3/4 thrombocytopenia ([2]; 24 patients): 21%
Patients with drug-related grade 3 or higher AEs ([2]; 24 patients): 67%
Patients with drug-related alopecia ([2]; 24 patients, any grade): 50%
Patients with drug-related diarrhea ([2]; 24 patients, any grade): 25%
Patients with drug-related fatigue ([2]; 24 patients, any grade): 21%
Patients with drug-related nausea ([2]; 24 patients, any grade): 21%
Serious related grade 3/4 febrile neutropenia [2, 7]: 2 n
Serious related grade 3 neutropenia [2, 7]: 1 n
Drug-related AST increased, all grades [2, 8]: 3 (13) n (%)
Drug-related AST increased, grade ≥3 [2, 8]: 0 n (%)
Drug-related alopecia, all grades [2, 8]: 12 (50) n (%)
Drug-related alopecia, grade ≥3 [2, 8]: 0 n (%)
Drug-related anemia, all grades [2, 8]: 7 (29) n (%)
Drug-related anemia, grade ≥3 [2, 8]: 3 (13) n (%)
Drug-related anorexia, all grades [2, 8]: 4 (17) n (%)
Drug-related anorexia, grade ≥3 [2, 8]: 0 n (%)
Drug-related diarrhea, all grades [2, 8]: 6 (25) n (%)
Drug-related diarrhea, grade ≥3 [2, 8]: 1 (4) n (%)
Drug-related fatigue, all grades [2, 8]: 5 (21) n (%)
Drug-related fatigue, grade ≥3 [2, 8]: 1 (4) n (%)
Drug-related febrile neutropenia, all grades [2, 8]: 2 (8) n (%)
Drug-related febrile neutropenia, grade ≥3 [2, 8]: 2 (8) n (%)
Drug-related leukopenia, all grades [2, 8]: 13 (54) n (%)
Drug-related leukopenia, grade ≥3 [2, 8]: 9 (38) n (%)
Drug-related nausea, all grades [2, 8]: 5 (21) n (%)
Drug-related nausea, grade ≥3 [2, 8]: 0 n (%)
Drug-related neutropenia, all grades [2, 8]: 17 (71) n (%)
Drug-related neutropenia, grade ≥3 [2, 8]: 12 (50) n (%)
Drug-related stomatitis, all grades [2, 8]: 4 (17) n (%)
Drug-related stomatitis, grade ≥3 [2, 8]: 0 n (%)
Drug-related thrombocytopenia, all grades [2, 8]: 7 (29) n (%)
Drug-related thrombocytopenia, grade ≥3 [2, 8]: 5 (21) n (%)
Patients with best response of stable disease ([3]; 24 patients evaluable, alisertib 40 to 50 mg twice daily): 50%
Patients with stable disease lasting more than 3 months ([3]; of 12 patients with stable disease): seven
Solubility [4]: reduced
Pharmacokinetics, dose linearity [5]: linear

CS(=O)(=O)CCNCc1ccc(-c2ccc3ncnc(Nc4ccc(OCc5cccc(F)c5)c(Cl)c4)c3c2)o1 [Lapatinib]
AUC increase when administered with food ([6]; low-fat meal): approximately three

Cc1nc(Nc2ncc(C(=O)Nc3c(C)cccc3Cl)s2)cc(N2CCN(CCO)CC2)n1 [dasatinib]
Increase in the mean AUC after a high-fat meal ([6]; 100 mg dose following a high-fat meal (30 min)): 14%

C#Cc1cccc(Nc2ncnc3cc(OCCOC)c(OCCOC)cc23)c1 [erlotinib]
Change of systemic exposure under fed compared with fasted conditions ([6]; single-dose crossover study): approximately doubled

COc1cc2ncnc(Nc3ccc(F)c(Cl)c3)c2cc1OCCCN1CCOCC1 [gefitinib]
Effect of food on systemic exposure [6]: unaffected by food
